Assay results reported in ChEMBL document CHEMBL4368913, “Design, Synthesis, and Biological Evaluation of 6-Substituted Thieno[3,2- d]pyrimidine Analogues as Dual Epidermal Growth Factor Receptor Kinase and Microtubule Inhibitors” (J Med Chem, 2019).
Active and inactive are the calls of the source. No cut-off for these calls is given here.

Experiments:
RS4-11 = test: Antiproliferative activity against human RS4:11 cells after 72 hrs by MTT assay; assay type: functional, cell-based; conditions: RS4-11, 72 h
In short: (§1)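 Cells in medium with 10% FBS, seeded at 8×10^3 per well, 18 h at 37 °C, 5% CO2, then graded compound concentrations (DMSO ≤0.25%) for 72 h. Viability by MTT. […] Mean ± SE of dose-response curves from at least three independent experiments.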

[1] = target: T1, Vascular endothelial growth factor receptor 2 (Homo sapiens, UniProt P35968); test: Inhibition of wild type VEGFR2 (unknown origin) by bioluminescent ADP-glo kinase assay
[2] = target: T2, Epidermal growth factor receptor (Homo sapiens, UniProt P00533); test: Inhibition of wild type EGFR (unknown origin) by bioluminescent ADP-glo kinase assay
A549 = test: Antiproliferative activity against human A549 cells after 72 hrs by MTT assay; assay type: functional, cell-based; conditions: A549, 72 h
HT-29 = test: Antiproliferative activity against human HT-29 cells after 72 hrs by MTT assay; assay type: functional, cell-based; conditions: HT-29, 72 h
Tubulin = Tubulin (Bos taurus, UniProt Q6B856+Q862L2+Q862F3); test: Inhibition of bovine brain tubulin polymerization after 20 mins
In short: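 Bovine brain tubulin (10 μM) preincubated with varying compound concentrations in 0.8 M monosodium glutamate, pH 6.6, at 30 °C, then chilled to 0 °C. 0.4 mM GTP added, mixtures warmed to 30 °C, assembly followed by turbidity at 350 nm.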

Jurkat [3] = test: Antiproliferative activity against human Jurkat cells after 72 hrs by MTT assay; assay type: functional, cell-based; in short: as §1
HeLa [4] = test: Antiproliferative activity against human HeLa cells after 72 hrs by MTT assay; assay type: functional, cell-based
HeLa [5] = test: Induction of cell cycle arrest in human HeLa cells assessed as arrest in mitotic phase at 100 nM after 24 hrs by p-histone H3 antibody staining based flow cytometry (reference value: 1.32%); assay type: functional
Jurkat [6] = test: Induction of cell cycle arrest in human Jurkat cells assessed as accumulation at G2/M phase at 25 nM after 24 hrs by propidium iodide-stained flow cytometry; assay type: functional, cell-based
In short: (§2)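 5×10^5 HeLa or Jurkat cells exposed 24 h, then collected, fixed in ice-cold 70% ethanol, treated with lysis buffer containing RNase A and 0.1% Triton X-100, and stained with PI. DNA content by flow cytometry. Mean ± SEM, three independent experiments.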

HUVEC [7] = test: Antivascular activity in HUVEC assessed as effect on number of meshes at 10 to 100 nM after 1 hr by matrigel assay; assay type: functional, cell-based; conditions: Homo sapiens
In short: (§3)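 HUVECs (primary cord-derived, passages 1-6), 6×10^4 cells per well on Matrigel, left 6 h to form capillary tubes. Compound at 10 or 100 nM then added for 1 h. Five fields per well photographed at 10x, and network dimensional/topological parameters quantified. Mean ± S.E.M. of three independent experiments.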

Tubulin (Bos taurus) = Tubulin (Bos taurus) (UniProt Q6B856+Q862L2+Q862F3); test: Inhibition of [3H]-colchicine binding to bovine brain tubulin at 1 to 5 uM after 20 mins relative to control
In short: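 Colchicine-binding inhibition in mixtures of 1 μM tubulin, 5 μM [3H]colchicine and test compound at 1 or 5 μM.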

HUVEC [8] = test: Antivascular activity in HUVEC assessed as effect on mesh area at 10 to 100 nM after 1 hr by matrigel assay; assay type: functional, cell-based; conditions: Homo sapiens; in short: as §3
HUVEC [9] = test: Antivascular activity in HUVEC assessed as effect on master junction at 10 to 100 nM after 1 hr by matrigel assay; assay type: functional, cell-based; conditions: Homo sapiens; in short: as §3
B16 [10] = test: Antitumor activity against mouse B16 cells allografted in C57BL/6 mouse assessed as reduction in tumor burden at 7.5 mg/kg, ip dosing starting on day 9 post tumor injection administered […] on day 9,11, 13 and 15 relative to control; assay type: functional; parameters: scale not given: the % may be the effect or the level left
In short: (§4)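 Six-week-old male C57BL/6 mice injected subcutaneously in the dorsolateral flank with 2.5×10^5 BL6-B16 melanoma cells in PBS. Once tumors were palpable, ip dosing every other day on days 9, 11, 13 and 15 at 3 or 7.5 mg/kg in 50 µL DMSO. Vehicle controls; CA-4P 30 mg/kg reference. Tumor volume and body weight tracked; 5 mice/group, mean ± SEM.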

B16 [11] = test: Antiproliferative activity against mouse B16 cells after 72 hrs by MTT assay; assay type: functional, cell-based; conditions: B16, 72 h
HUVEC [12] = test: Antivascular activity in HUVEC assessed as effect on segment length at 10 to 100 nM after 1 hr by matrigel assay; assay type: functional, cell-based; conditions: Homo sapiens; in short: as §3
HeLa [13] = test: Induction of apoptosis in human HeLa cells assessed as decrease in bcl2 expression at 50 to 100 nM after 24 to 48 hrs by Western blot analysis; assay type: functional, cell-based
In short: (§5)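 HeLa cells incubated with compound at indicated concentrations and times, then washed in ice-cold PBS and lysed 30 min on ice. 10 µg protein per lane run on SDS-PAGE, transferred to PVDF and blocked overnight at 4 °C in 5% BSA. Probed 2 h at room temperature for PARP, Mcl-1 or Bcl-2, detected by ECL, and reprobed for β-actin as loading control.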

HeLa [14] = test: Induction of apoptosis in human HeLa cells at 50 nM after 24 to 48 hrs by Annexin V/propidium iodide-double staining-based flow cytometry; assay type: functional, cell-based; conditions: TDE = time-dependent effect
In short: (§6)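 HeLa or Jurkat cells exposed 24 or 48 h, then double-labelled with annexin-V-FITC and PI and analysed by flow cytometry for phosphatidylserine exposure.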

[15] = Toxicity in C57BL/6 mouse allografted with mouse B16 cells assessed as body weight loss at 3 to 7.5 mg/kg, ip dosing starting on day 9 post tumor injection administered […] on day 9,11, 13 and 15; assay type: organism-based; conditions: in vivo; in short: as §4
B16 [16] = test: Antitumor activity against mouse B16 cells allografted in C57BL/6 mouse assessed as reduction in tumor burden at 3 mg/kg, ip dosing starting on day 9 post tumor injection administered […] on day 9,11, 13 and 15 relative to control; assay type: functional; parameters: scale not given: the % may be the effect or the level left; in short: as §4
HUVEC [17] = test: Antivascular activity in HUVEC assessed as effect on total branching length at 10 to 100 nM after 1 hr by matrigel assay; assay type: functional, cell-based; conditions: Homo sapiens; in short: as §3
HeLa [18] = test: Induction of cell cycle arrest in human HeLa cells assessed as accumulation at G2/M phase at 25 nM after 24 hrs by propidium iodide-stained flow cytometry; assay type: functional, cell-based; in short: as §2
[19] = Cytotoxicity against HUVEC assessed as inhibition of cell growth; assay type: cell-based; conditions: human, HUVEC cells
HeLa [20] = test: Induction of cell cycle arrest in human HeLa cells assessed as arrest in mitotic phase at 50 nM after 24 hrs by p-histone H3 antibody staining based flow cytometry (reference value: 1.32%); assay type: functional
[21] = target: T2, Epidermal growth factor receptor; test: Inhibition of EGF-induced EGFR phosphorylation at Y1068 in human HeLa cells at 1 uM pretreated for 6 hrs followed by EGF cells and measured after 15 mins by Western blot analysis; assay type: cell-based
In short: (§7)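 HeLa cells treated 6 h with compound (10-1000 nM) or erlotinib, then stimulated with EGF for 15 min. EGF level is given as 50 ng/mL in the methods and 30 ng/mL in the figure legend. Lysates immunoblotted for total EGFR and phospho-Y1068, with β-actin as loading control.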

Jurkat [22] = test: Induction of apoptosis in human Jurkat cells at 50 nM after 24 to 48 hrs by Annexin V/propidium iodide-double staining-based flow cytometry; assay type: functional, cell-based; conditions: TDE = time-dependent effect; in short: as §6
HeLa [23] = test: Induction of ROS generation in human HeLa cells at 50 nM after 12 hrs by 2,7-dichlorodihydrofluorescein diacetate-staining based flow cytometry; assay type: functional, cell-based
In short: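 HeLa cells exposed 3, 6, 12 or 24 h to 50, 100 or 250 nM, then stained with JC-1 for mitochondrial potential or H2-DCFDA for ROS. Analysed by flow cytometry.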

[24] = target: T2, Epidermal growth factor receptor; test: Inhibition of EGF-induced EGFR phosphorylation at Y1068 in human HeLa cells pretreated for 6 hrs followed by EGF cells and measured after 15 mins by Western blot analysis; assay type: cell-based; in short: as §7
HUVEC [25] = test: Antivascular activity in HUVEC assessed as effect on nodes at 10 to 100 nM after 1 hr by matrigel assay; assay type: functional, cell-based; conditions: Homo sapiens; in short: as §3
HeLa [26] = test: Induction of apoptosis in human HeLa cells assessed as decrease in […] expression at 50 to 100 nM after 24 to 48 hrs by Western blot analysis; assay type: functional, cell-based; in short: as §5
[27] = target: T1, Vascular endothelial growth factor receptor 2; test: Inhibition of VEGFR2 (unknown origin)

T2 sequence (P00533 whole entry): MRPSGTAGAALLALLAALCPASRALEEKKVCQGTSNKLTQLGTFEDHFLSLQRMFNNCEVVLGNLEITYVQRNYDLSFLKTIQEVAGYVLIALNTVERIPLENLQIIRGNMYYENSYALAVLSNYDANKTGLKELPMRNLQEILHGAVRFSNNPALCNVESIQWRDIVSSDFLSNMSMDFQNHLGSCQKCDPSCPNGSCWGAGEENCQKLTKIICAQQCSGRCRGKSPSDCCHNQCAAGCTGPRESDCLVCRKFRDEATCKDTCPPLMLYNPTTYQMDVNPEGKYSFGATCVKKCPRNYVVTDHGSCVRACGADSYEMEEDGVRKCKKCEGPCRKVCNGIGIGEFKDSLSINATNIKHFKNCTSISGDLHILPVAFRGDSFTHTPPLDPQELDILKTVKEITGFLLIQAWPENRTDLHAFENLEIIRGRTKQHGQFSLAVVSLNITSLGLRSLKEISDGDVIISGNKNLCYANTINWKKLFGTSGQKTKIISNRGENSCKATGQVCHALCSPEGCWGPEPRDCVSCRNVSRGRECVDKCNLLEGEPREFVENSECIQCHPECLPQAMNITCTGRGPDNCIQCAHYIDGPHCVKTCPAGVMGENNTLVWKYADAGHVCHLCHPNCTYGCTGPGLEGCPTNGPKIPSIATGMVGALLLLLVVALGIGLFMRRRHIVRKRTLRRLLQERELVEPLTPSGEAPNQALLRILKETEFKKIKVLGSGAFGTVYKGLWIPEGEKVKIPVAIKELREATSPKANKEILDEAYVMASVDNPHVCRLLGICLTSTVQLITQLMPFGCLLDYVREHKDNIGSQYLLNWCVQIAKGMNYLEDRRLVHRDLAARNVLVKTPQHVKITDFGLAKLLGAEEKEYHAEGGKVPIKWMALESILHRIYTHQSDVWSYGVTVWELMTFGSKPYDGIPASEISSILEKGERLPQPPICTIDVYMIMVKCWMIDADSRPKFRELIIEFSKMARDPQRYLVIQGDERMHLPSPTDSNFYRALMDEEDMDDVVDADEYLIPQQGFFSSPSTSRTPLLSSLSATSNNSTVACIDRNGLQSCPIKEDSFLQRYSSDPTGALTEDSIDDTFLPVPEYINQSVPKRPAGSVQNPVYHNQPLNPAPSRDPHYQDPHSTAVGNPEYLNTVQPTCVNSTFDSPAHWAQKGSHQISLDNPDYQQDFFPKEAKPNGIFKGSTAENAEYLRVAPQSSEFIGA
T1 sequence (P35968 whole entry): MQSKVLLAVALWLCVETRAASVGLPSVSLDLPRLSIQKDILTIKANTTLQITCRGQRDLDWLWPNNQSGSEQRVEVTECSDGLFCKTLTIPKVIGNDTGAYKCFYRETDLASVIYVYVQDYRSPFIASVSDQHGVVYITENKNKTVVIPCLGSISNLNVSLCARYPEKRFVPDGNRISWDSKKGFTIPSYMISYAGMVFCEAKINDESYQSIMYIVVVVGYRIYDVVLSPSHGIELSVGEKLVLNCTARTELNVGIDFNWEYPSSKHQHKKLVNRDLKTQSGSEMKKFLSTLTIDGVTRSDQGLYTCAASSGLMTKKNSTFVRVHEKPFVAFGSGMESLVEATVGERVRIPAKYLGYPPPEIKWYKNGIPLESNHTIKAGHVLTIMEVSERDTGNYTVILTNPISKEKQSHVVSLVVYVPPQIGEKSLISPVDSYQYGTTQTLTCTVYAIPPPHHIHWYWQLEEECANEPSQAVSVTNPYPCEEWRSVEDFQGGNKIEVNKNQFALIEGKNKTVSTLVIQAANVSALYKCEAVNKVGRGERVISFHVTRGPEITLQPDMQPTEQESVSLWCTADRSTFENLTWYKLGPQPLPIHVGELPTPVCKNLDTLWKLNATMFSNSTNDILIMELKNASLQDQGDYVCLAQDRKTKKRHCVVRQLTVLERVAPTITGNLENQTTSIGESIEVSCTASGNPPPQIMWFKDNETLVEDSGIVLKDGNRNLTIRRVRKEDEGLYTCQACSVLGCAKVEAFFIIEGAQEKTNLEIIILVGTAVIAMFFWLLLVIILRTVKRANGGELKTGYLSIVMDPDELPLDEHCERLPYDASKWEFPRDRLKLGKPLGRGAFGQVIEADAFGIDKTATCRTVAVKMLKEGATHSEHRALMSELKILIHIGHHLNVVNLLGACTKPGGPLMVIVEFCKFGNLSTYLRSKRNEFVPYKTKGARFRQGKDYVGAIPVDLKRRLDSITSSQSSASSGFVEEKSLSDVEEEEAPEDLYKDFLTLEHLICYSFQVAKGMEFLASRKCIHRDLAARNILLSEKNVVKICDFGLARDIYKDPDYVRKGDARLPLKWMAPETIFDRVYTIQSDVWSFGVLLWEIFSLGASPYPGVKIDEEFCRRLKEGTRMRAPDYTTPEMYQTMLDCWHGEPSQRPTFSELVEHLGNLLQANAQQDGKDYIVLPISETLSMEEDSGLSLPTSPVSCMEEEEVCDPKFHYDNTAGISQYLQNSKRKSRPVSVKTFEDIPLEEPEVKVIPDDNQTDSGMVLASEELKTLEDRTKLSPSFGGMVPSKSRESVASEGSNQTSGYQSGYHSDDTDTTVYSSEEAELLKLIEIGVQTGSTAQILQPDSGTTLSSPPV

Structure (SMILES): COc1ccc(/C=C\c2cc(OC)c(OC)c(OC)c2)cc1O [COMBRETASTATIN A4]
- IC50 (RS4-11): 1 nM

Structure (SMILES): COc1cc(Nc2ncnc3cc(-c4ccccc4)sc23)cc(OC)c1OC
- IC50 [1]: > 1000 nM
- IC50 [2]: 23 nM
- IC50 (A549): 2300 nM
- IC50 (HT-29): 350 nM
- IC50 (RS4-11): 260 nM
- IC50 (Tubulin): 10000 nM
- IC50 (Jurkat [3]): 10 nM
- IC50 (HeLa [4]): 170 nM

Structure (SMILES): COc1cc(Nc2ncnc3cc(-c4ccc(C)cc4)sc23)cc(OC)c1OC
- Activity (HeLa [5]): 49.4 - 50%
- Activity (Jurkat [6]): Active
- Activity (HUVEC [7]): Active
- inhibition (Tubulin (Bos taurus)): 76%
- Activity (HUVEC [8]): Active
- Activity (HUVEC [9]): Active
- Activity (B16 [10]): 52.5%
- IC50 (B16 [11]): 23.4 nM
- IC50 [1]: > 1000 nM
- Activity (HUVEC [12]): Active
- Activity (HeLa [13]): Active
- Activity (HeLa [14]): Tde
- IC50 [2]: 30 nM
- Activity [15]: Non-Toxic
- Activity (B16 [16]): 28%
- Activity (HUVEC [17]): Active
- IC50 (A549): 19 nM
- Activity (HeLa [18]): Active
- GI50 [19]: 56 nM
- Activity (HeLa [20]): 36.8 - 38%
- inhibition [21]: Active
- Activity (Jurkat [22]): Tde
- Activity (HeLa [23]): Active
- IC50 (HT-29): 20 nM
- inhibition [24]: Dose-dependent effect
- Activity (HUVEC [25]): Active
- IC50 (RS4-11): 2 nM
- Activity (HeLa [26]): Active
- IC50 (Tubulin): 710 nM
- IC50 (Jurkat [3]): 1 nM
- IC50 (HeLa [4]): 1 nM

Structure (SMILES): Cc1cc2cc(Nc3ncnc4cc(-c5ccccc5)sc34)ccc2[nH]1
- IC50 [27]: 140 nM

Structure (SMILES): COc1cc(Nc2ncnc3cc(-c4cccs4)sc23)cc(OC)c1OC
- IC50 [1]: > 1000 nM
- IC50 [2]: 2.5 nM
- IC50 (A549): 5100 nM
- IC50 (HT-29): 210 nM
- IC50 (RS4-11): 360 nM
- IC50 (Tubulin): 18000 nM
- IC50 (Jurkat [3]): 80 nM
- IC50 (HeLa [4]): 1700 nM

Structure (SMILES): COc1cc(Nc2ncnc3cc(-c4ccc(Br)cc4)sc23)cc(OC)c1OC
- inhibition (Tubulin (Bos taurus)): 35%
- IC50 [2]: 326 nM
- IC50 (A549): 530 nM
- IC50 (HT-29): 150 nM
- IC50 (RS4-11): 190 nM
- IC50 (Tubulin): 2500 nM
- IC50 (Jurkat [3]): 30 nM
- IC50 (HeLa [4]): 220 nM

Structure (SMILES): COc1cc(Nc2ncnc3cc(-c4ccc(I)cc4)sc23)cc(OC)c1OC
- inhibition (Tubulin (Bos taurus)): 35%
- IC50 [1]: > 1000 nM
- IC50 [2]: 10 nM
- IC50 (A549): 770 nM
- IC50 (HT-29): 250 nM
- IC50 (RS4-11): 170 nM
- IC50 (Tubulin): 2500 nM
- IC50 (Jurkat [3]): 300 nM
- IC50 (HeLa [4]): 280 nM
